Consider 22 compounds from ChEMBL document CHEMBL1759963, “Synthesis and biological evaluation of 4-styrylcoumarin derivatives as inhibitors of TNF-α and IL-6 with anti-tubercular activity” (2011).

Common to all, as to format: functional
Test [1] concerns THP-1. Kind of test: Antiinflammatory activity in human THP1 cells assessed as inhibition of LPS-induced TNFalpha production at 10 uM after 24 hrs by ELISA. The following applies: THP-1, 24 h. An outline of the steps:
(§1)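 THP-1 cells grown in RPMI 1640 with 10% FBS, penicillin and streptomycin, then differentiated with PMA. Test compound or vehicle (0.5% DMSO) added and preincubated 30 min at 37 °C. LPS (E. coli 0127:B8) then added and cells incubated 24 h at 37 °C, 5% CO2. Supernatant TNF-α and IL-6 measured by ELISA. Cytotoxicity checked in parallel by CCK-8. Percent inhibition versus control.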
In general terms: In an ELISA, binding on a coated surface is turned into a signal by an enzyme label.

Test [2] deals with THP-1. The test can be described thus: Antiinflammatory activity in human THP1 cells assessed as inhibition of LPS-induced IL6 production at 10 uM after 24 hrs by ELISA. The following applies: THP-1, 24 h. A digest of the protocol:
as §1

Test [3] deals with Mycobacterium tuberculosis. The test can be described thus: Antitubercular activity against Mycobacterium tuberculosis H37Rv ATCC 27294 at 6.25 ug/ml by microplate alamar blue assay. An outline of the steps:
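Primary screen against M. tuberculosis H37Rv (ATCC 27294) in BACTEC 12B medium by microplate Alamar Blue assay. Tested at 6.25 µg/mL or molar equivalent of the highest-MW compound in the congener series. Fluorescent compounds instead tested in the BACTEC 460 radiometric system.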
On the technique in general: The colour change of resazurin is a common sign of viable cells or microbes.

Consider `N#Cc1c(/C=C/c2ccco2)c2cc(Cl)ccc2oc1=O`, for which the inhibition – broadly, the share of the control response that was lost under treatment – at 10 µM in test [1] was determined as 9%; in test [2], 0%. The compound further came in with an inhibition at 6.25 µg/mL in test [3] of 63%.

Turning to `COc1ccc(/C=C/c2c(C#N)c(=O)oc3ccc(Cl)cc23)cc1OC`, the inhibition at 10 µM in test [1] was found to be 0%; in test [2], 40%. Further, in test [3], testing at 6.25 µg/mL gave an inhibition of 63%.

On to `N#Cc1c(/C=C/c2ccccc2)c2cc(Cl)ccc2oc1=O`, for which the inhibition at 10 µM was determined as 32% in test [1] and 87% in test [2]. This compound also yielded an inhibition at 6.25 µg/mL in test [3] of 55%.

Take `N#Cc1c(/C=C/c2ccc(F)cc2)c2cc(Cl)ccc2oc1=O`: the inhibition at 10 µM in test [1] was determined as 0%; in test [2], 61%.

Consider `N#Cc1c(/C=C/c2c[nH]c3ccccc23)c2cc(Cl)ccc2oc1=O`, for which the inhibition at 10 µM was found to be 31% in test [1] and 0% in test [2].

As to `C=Cc1ccccc1/C=C/c1c(C#N)c(=O)oc2ccc(Cl)cc12`, the inhibition at 10 µM in test [1] came to 52%; in test [2], 0%.

`N#Cc1c(/C=C/c2c3ccccc3cc3ccccc23)c2cc(Cl)ccc2oc1=O`: the inhibition at 6.25 µg/mL in test [3] was found to be 81%.

For `N#Cc1c(/C=C/c2cccc(Oc3ccccc3)c2)c2cc(Cl)ccc2oc1=O`, the results for the inhibition at 10 µM in test [1] and in test [2] were 0% and 11%, respectively. In test [3], this compound gave an inhibition at 6.25 µg/mL of 72%.

For the compound `N#Cc1c(/C=C/c2cccc(Br)c2)c2cc(Cl)ccc2oc1=O`, the inhibition at 10 µM in test [1] amounted to 0%; in test [2], 2%. The compound further gave an inhibition at 6.25 µg/mL in test [3] of 23%.

As for `N#Cc1c(/C=C/c2cccc(O)c2)c2cc(Cl)ccc2oc1=O`, the values for the inhibition at 10 µM in test [1] and in test [2] were 23% and 39%, respectively.

`N#Cc1c(/C=C/c2ccc(Cl)cc2)c2cc(Cl)ccc2oc1=O`: the inhibition at 10 µM in test [1] was determined as 0%; in test [2], 4%.

As for `N#Cc1c(/C=C/c2ccc(O)cc2)c2cc(Cl)ccc2oc1=O`, the inhibition at 10 µM in test [1] was determined as 0%; in test [2], 73%.

On to `COc1ccc(/C=C/c2c(C#N)c(=O)oc3ccc(Cl)cc23)cc1`, for which 6.25 µg/mL produced 33% inhibition in test [3].

Turning to `COc1cc(/C=C/c2c(C#N)c(=O)oc3ccc(Cl)cc23)cc(OC)c1OC`, the inhibition at 10 µM in test [1] was determined as 38%; in test [2], 8%. In addition, the inhibition at 6.25 µg/mL in test [3] amounted to 87%.

Turning to `CSc1ccc(/C=C/c2c(C#N)c(=O)oc3ccc(Cl)cc23)cc1`, the values for the inhibition at 10 µM in test [1] and in test [2] were 0% and 15%, respectively.

As to `N#Cc1c(/C=C/c2ccccc2Cl)c2cc(Cl)ccc2oc1=O`, the inhibition at 10 µM in test [1] turned out to be 0%; in test [2] it was 19%.

For `CN(C)c1ccc(/C=C/c2c(C#N)c(=O)oc3ccc(Cl)cc23)cc1`, the inhibition at 10 µM came out at 33% in test [1] and 0% in test [2]. In test [3], this compound yielded an inhibition at 6.25 µg/mL of 79%.

Take `N#Cc1c(/C=C/c2cccc(Cl)c2)c2cc(Cl)ccc2oc1=O`: the inhibition at 10 µM worked out at 0% in test [1] and 21% in test [2]. At 6.25 µg/mL the inhibition in test [3] was 69%.

For the compound `N#Cc1c(/C=C/c2cccc([N+](=O)[O-])c2)c2cc(Cl)ccc2oc1=O`, the inhibition at 10 µM in test [1] worked out at 0%; in test [2], 72%. In test [3], this compound yielded an inhibition at 6.25 µg/mL of 69%.

For the compound `COc1ccccc1/C=C/c1c(C#N)c(=O)oc2ccc(Cl)cc12`, the values for the inhibition at 10 µM in test [1] and in test [2] were 19% and 17%, respectively. In test [3], 6.25 µg/mL produced 24% inhibition.

As for `N#Cc1c(/C=C/c2ccccc2[N+](=O)[O-])c2cc(Cl)ccc2oc1=O`, the inhibition at 10 µM in test [1] amounted to 0%; in test [2] it was 14%. For the same compound, the inhibition at 6.25 µg/mL in test [3] is 11%.

As for `COc1cccc(/C=C/c2c(C#N)c(=O)oc3ccc(Cl)cc23)c1`, the inhibition at 10 µM amounted to 73% in test [1] and 0% in test [2]. In test [3], at 6.25 µg/mL the inhibition was 31%.
